TDP2 absorb – human TDP2 enzyme inhibitors, primary screen, biochemical, epi absorbance, recombinant enzyme | 370,000 compounds, 0.34% hits | Tyrosyl-DNA phosphodiesterase 2 (Homo sapiens), O95551 | T5PNP hydrolysis, p-nitrophenol absorbance 415 nm | inhibition, % at 12.8 µM;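 active = inhibition above the mean of all tested compounds plus 3 SD, set per campaign, cut at about 25% in these data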;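 note: 0% = DMSO with enzyme and 100% = buffer with substrate but no TDP2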
Target sequence (O95551 whole entry, looked up): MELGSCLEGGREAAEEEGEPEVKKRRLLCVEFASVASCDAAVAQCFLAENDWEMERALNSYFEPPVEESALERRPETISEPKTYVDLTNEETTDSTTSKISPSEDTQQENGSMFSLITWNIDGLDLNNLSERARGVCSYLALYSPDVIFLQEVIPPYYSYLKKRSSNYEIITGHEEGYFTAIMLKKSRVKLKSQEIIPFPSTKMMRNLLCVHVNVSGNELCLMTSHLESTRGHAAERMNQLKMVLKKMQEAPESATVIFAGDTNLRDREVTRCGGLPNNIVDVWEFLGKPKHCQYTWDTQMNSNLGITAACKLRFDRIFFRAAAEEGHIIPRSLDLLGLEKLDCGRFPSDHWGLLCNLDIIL
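System: recombinant human TDP2 / Amount: 120 nM TDP2 per well / Also added: 5 mM T5PNP chromogenic substrate / Doses: 12.8 µM single point, 1% DMSO / Incubation: 2 h at 37 °C / Detection: p-Nitrophenol epi absorbance / Evaluation: % inhibition relative to enzyme-containing and enzyme-free wells / Repeats: singlicate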
CTSL1 counter – Fasciola hepatica cathepsin L1 inhibitors, primary screen, counter-screen for PFM18AAP inhibitor project, biochemical, QFRET, fluorogenic peptide substrate | inhibition, % at 5.96 µM | AID 1906, 2009 | 300,000 compounds, 0.49% hits | recombinant F. hepatica cathepsin L1, Z-Leu-Arg-MCA fluorescence;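 active = inhibition above the mean of all tested compounds plus 3 SD, set per screening campaign, cut at about 17% in these data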;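 note: 0% = plate median of test compound wells and 100% = 1 µM Z-Phe-Ala-diazomethylketone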
GSTO1 counter – inhibitors of recombinant GSTO1, primary screen, counter-screen for RBBP9 inhibitor project, biochemical, fluorescence polarization; activity-based probe fluorescence polarization; inhibition, % at 5.96 µM; Glutathione S-transferase omega-1 (Homo sapiens), P78417; AID 1974, 2009; 300,000 compounds, 1.1% hits;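 active = inhibition above the campaign mean inhibition plus 3 SD, cut at about 35% in these data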;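 note: 0% = GSTO1-1 with DMSO and 100% = wells lacking GSTO1-1 enzyme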
Target sequence (P78417 whole entry, looked up): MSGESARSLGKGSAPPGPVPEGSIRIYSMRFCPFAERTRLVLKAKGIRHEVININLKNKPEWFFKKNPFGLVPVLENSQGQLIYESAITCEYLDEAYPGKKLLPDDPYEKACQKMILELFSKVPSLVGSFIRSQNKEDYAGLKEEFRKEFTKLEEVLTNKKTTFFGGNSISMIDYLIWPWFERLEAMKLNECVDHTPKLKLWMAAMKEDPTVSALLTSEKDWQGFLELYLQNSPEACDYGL
PAD4 inh – human PAD4 inhibitors, primary screen, biochemical, fluorescence polarization, 1536-well format | Protein-arginine deiminase type-4 (Homo sapiens), Q9UM07 | recombinant PAD4, RCA probe fluorescence polarization | inhibition, % at 6.36 µM | 330,000 compounds, 0.41% hits | AID 485272, 2010;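 active = percent inhibition above a cutoff equal to the mean of all tested compounds plus 3 SD, cut at about 15% in these data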;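 note: 0% = PAD4 with RCA probe and DMSO and 100% = probe without PAD4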
GSTO1 inh conf – GSTO1 inhibitor hit confirmation, counter-screen for RBBP9 inhibitor project, biochemical, fluorescence polarization, triplicate. recombinant GSTO1, probe fluorescence polarization. inhibition, % at 5.96 µM. 2,400 compounds, 54% hits. shares compounds with GSTO1 counter;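 active = inhibition above the primary screen's cutoff, its mean inhibition plus 3 SD, cut at about 35% in these data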;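 note: loss of polarization as inhibitors block binding of rhodamine sulfonate ester activity probe; 0% = GSTO1 with DMSO and 100% = wells lacking GSTO1 enzyme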
PAD4 confirm – human PAD4 inhibitors, confirmation, biochemical, fluorescence polarization; inhibition, % at 6.36 µM; recombinant PAD4, RCA probe fluorescence polarization; AID 488796, 2010; shares compounds with PAD4 inh; 1,200 compounds, 28% hits;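 active = mean inhibition across replicates above the hit cutoff set by the earlier primary screen, cut at about 15% in these data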;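 note: inhibitors block active-site labeling by the probe so polarization falls; 0% = PAD4 with probe and DMSO and 100% = probe without PAD4 enzyme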
TDP2 confirm – human TDP2 enzyme inhibitors, retest, confirmation, biochemical, epi absorbance, recombinant enzyme; absorbance read-out; 1,100 compounds, 22% hits; inhibition, % at 12.8 µM; shares compounds with TDP2 absorb; AID 743263, 2014; in the data active = inhibition above about 25%;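 note: 0% = vehicle with enzyme and 100% = no enzyme buffer only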
* marks the source's active call; other numbers are inactive results; . = not tested or not shown. In the library only some 1.4% were active in any assay of this set; here they are far more common.

SMILES	TDP2 absorb	CTSL1 counter	GSTO1 counter	PAD4 inh	GSTO1 inh conf	PAD4 confirm	TDP2 confirm
CCOC(=O)NC(=O)/C(C#N)=C\Nc1ccc(Cl)cc1Cl	-2.2	-0.9	-4.6	1.7	.	.	.
Cc1cccc(NC(=O)C2CCCN(c3nnc(-n4cccc4)s3)C2)c1C (stereo unspecified)	-8.9	.	.	.	.	.	.
O=C1C(Nc2ccccc2)=C/C(=N/S(=O)(=O)c2cccs2)c2ccccc21	.	81.7*	84.2*	62.9*	95.1*	58.4*	.
CCOC(=O)C1(C)CCCN1C(=O)c1cccs1 (stereo unspecified)	2.8	.	.	.	.	.	.
C[C@H](O)[C@@H]1CN2CCc3ccc(-c4ccc5c(c4)OCO5)cc3[C@@H]2C[C@@H]1N(C)C(=O)Nc1ccccc1	-8.8	.	.	.	.	.	.
CC(=O)Nc1ccccc1C(=O)C(=O)Nc1ccccc1	2.5	-1.9	-0.8	-3.6	.	.	.
COc1cc(/C=C2\C(=O)N(CCC#N)N=C2C)ccc1OCC(=O)Nc1ccccc1	83.8*	-1.5	47.2*	50.8*	.	-7.8	20.3
CCCCC(=O)NNC(=O)c1c(O)c2ccccc2[nH]c1=O	-20.5	-4.7	2.5	-3.9	.	.	.
CCC(COC)Oc1cc(NCc2ccccc2)c2ncn(C(C)C)c2c1 (stereo unspecified)	60.9*	.	.	24.2*	.	-4.8	34.5*
CC(=O)N(C1=C(Cl)C(=O)c2ccccc2C1=O)C1CCCCC1	57.0*	22.6*	55.8*	17.2*	72.8*	11.6	46.7*
CCCCn1c(NC(=O)c2ccccc2Cl)c(C#N)c2nc3ccccc3nc21	38.2*	6.4	94.3*	72.0*	64.1*	29.2*	71.9*
Cn1nc(-c2ccccn2)nc2c(=O)n(C)c(=O)nc1-2	91.4*	113.7*	97.2*	73.5*	91.5*	67.2*	85.0*
COc1ccc(-n2[nH]c(C)cc2=O)cc1	71.2*	2.0	58.7*	63.8*	12.8	2.7	33.3*
CCOC(=O)C1CCN(C2=C(NS(=O)(=O)c3ccc(Br)cc3)C(=O)c3ccccc3C2=O)CC1	29.6*	4.2	44.6*	-5.1	13.6	.	11.5
CCc1nnc(NC(=O)CSc2nnc(Cc3ccccc3)n2Cc2ccccc2)s1	1.9	0.5	-6.6	1.6	.	.	.
NC(=O)c1cc(N)ccc1N1CCCCC1	-7.0	0.5	-1.5	-1.1	.	.	.
COc1ccc(OC)c(/C=N\Nc2nccs2)c1	2.7	9.5	7.4	-0.1	.	.	.
O=C1C(Cl)=C(NCCN2CCOCC2)C(=O)c2ccccc21	30.6*	11.9	41.5*	-14.7	6.1	.	8.6
COC(=O)[C@]1(C#N)CC(=O)N(c2ccccc2)[C@@H]1c1ccccc1	-2.0	.	.	.	.	.	.
CCCc1nc2c(=O)n(C)c(=O)nc-2n(C)n1	95.2*	.	.	.	.	.	87.3*
COc1cc(/C=N/Nc2ccccc2)ccc1O	4.8	1.6	23.0	-0.4	.	.	.
Oc1c(Br)cc(C=Nc2ccc3nc(-c4ccccc4)[nH]c3c2)c(O)c1Br	3.3	4.5	52.8*	36.6*	41.9*	10.3	.
CN(Cc1ccccc1)S(=O)(=O)c1cccc(C(=O)OCc2ccccc2)c1	3.6	.	.	.	.	.	.
Cc1cccc(N2CCN(C(=O)c3cc(S(=O)(=O)N(C)C)ccc3Cl)CC2)c1C	2.9	.	.	.	.	.	.
CCC(=O)Nc1c(C#N)c2nc3ccccc3nc2n1-c1ccccc1C	3.0	0.8	24.2	-0.1	.	.	.
SMILES	TDP2 absorb	CTSL1 counter	GSTO1 counter	PAD4 inh	GSTO1 inh conf	PAD4 confirm	TDP2 confirm
OC(c1ccccc1)(c1ccccc1)C1CCN(CCCNc2ccccc2Br)CC1	-18.1	.	.	.	.	.	.
CCOC(=O)c1c(NC(=O)c2ccco2)n(C2CCCCC2)c2nc3ccccc3nc12	59.8*	0.3	61.9*	15.2*	85.5*	24.6*	60.2*
CCC(C)NS(=O)(=O)c1ccc2[nH]c(=O)oc2c1 (stereo unspecified)	-14.6	.	.	.	.	.	.
COC(=O)C1CN(Cc2ccc(F)cc2)CCS(=O)(=O)N1Cc1cn(CCOC(C)=O)nn1 (stereo unspecified)	-1.6	.	.	.	.	.	.
CC1(C)CC(=O)C(C=Nc2ccc(N)cc2)=C(O)C1	54.0*	-0.1	5.3	40.3*	.	4.9	-9.8
Cc1ccc(S(=O)(=O)/N=C2\C=C(Nc3cccc(C(=O)O)c3)C(=O)c3ccccc32)cc1	84.8*	62.7*	89.5*	62.9*	85.1*	46.1*	77.0*
CCc1cc[n+](C2=C([O-])c3ccccc3C(=O)/C2=N\S(=O)(=O)c2cccs2)cc1	41.0*	20.1*	82.9*	9.6	81.8*	.	40.1*
CCN1CCN(C2=C(NS(=O)(=O)c3ccccc3)C(=O)c3ccccc3C2=O)CC1	28.0*	9.3	49.3*	-12.4	38.4*	.	15.5
COc1cc(C(=O)c2nccc3cc(OC)c(OC)cc23)c([N+](=O)[O-])cc1OC	48.7*	42.1*	55.3*	40.0*	.	-1.7	34.9*
Cc1cc2c(N)cccc2nn1	77.0*	-2.6	65.3*	120.1*	109.8*	-2.0	56.7*
Nc1ccc(N(CCO)CCO)cc1	46.1*	12.8	64.6*	58.8*	.	-2.7	23.9
COC(=O)CCC(=O)OC1(C)C(=O)C=C2C=C(C3CC3)N(CCCCO)C=C2C1=O (stereo unspecified)	30.5*	4.7	46.0*	1.8	9.1	.	13.3
O=C(O)c1ccc(NC2=C(n3nnc4ccccc43)C(=O)c3ccccc3C2=O)cc1	34.4*	33.7*	53.1*	17.4*	60.9*	3.4	41.1*
NC1=NS(=O)(=O)Nc2ccccc21	2.7	.	.	.	.	.	.
O=C(CSc1nnc(-c2cnccn2)n1-c1ccccc1)Nc1ccc2c(c1)OCCO2	6.2	.	.	.	.	.	.
CC(C)=NNC(=O)c1c(O)c2ccccc2[nH]c1=O	0.9	2.7	42.0*	-2.6	4.4	.	.
CCOc1cc(/C=N/Nc2nnc(C)n2N)ccc1O	47.9*	3.7	36.9*	49.9*	.	0.2	4.8
COc1ccc2c(c1O)C(=O)c1ccccc1C2=O	.	-1.7	0.4	10.6	.	.	.

Screens from PubChem.
